The source made the active and inactive calls. The rule behind the calls is not given here.
Assays:
[1] = Antiproliferative activity against mouse 3T3-F442A cells assessed as [3H]thymidine incorporation at 3 uM; format: functional
Mus musculus [2] = organism: Mus musculus; assay: Induction of preadipocyte differentiation in mouse 3T3-F442A cells assessed as triglyceride accumulation at 6 uM after 9 days by oil red O staining relative to control; format: functional, cell-based
Method in brief: (§1)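 Drug was present while 3T3-F442A cells differentiated. On day 9 cells were fixed in 10% formalin and stained with 0.0021% (wt/vol) Oil red O in 60% isopropanol. Cells were dried, dye extracted with 100% isopropanol, and fluorescence read at 495 nm. Data are from three independent experiments, Mann-Whitney U test versus control.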

Mus musculus [3] = organism: Mus musculus; assay: Antiproliferative activity against mouse 3T3-F442A cells assessed as mtDNA depletion; format: functional, cell-based
[4] = Antiproliferative activity against mouse 3T3-F442A cells assessed as [3H]thymidine incorporation at 180 uM; format: functional
[5] = Antiproliferative activity against mouse 3T3-F442A cells assessed as [3H]thymidine incorporation at 6 uM; format: functional
[6] = Cytotoxicity against mouse 3T3-F442A cells at 6 uM after 8 days by trypan blue staining
Mus musculus [7] = organism: Mus musculus; assay: Induction of preadipocyte differentiation in mouse 3T3-F442A cells assessed as triglyceride accumulation at 0.1 uM after 9 days by oil red O staining relative to control; format: functional, cell-based; method in brief: as §1
Mus musculus [8] = organism: Mus musculus; assay: Induction of preadipocyte differentiation in mouse 3T3-F442A cells assessed as triglyceride accumulation at 3 uM after 9 days by oil red O staining relative to control; format: functional, cell-based; method in brief: as §1
Mus musculus [9] = organism: Mus musculus; assay: Induction of adipocyte differentiation in mouse 3T3-F442A cells assessed as C/EBPalpha mRNA expression on day 6 by RT-PCR analysis; format: functional, cell-based
Mus musculus [10] = organism: Mus musculus; assay: Antiproliferative activity against mouse 3T3-F442A cells assessed as [3H]thymidine incorporation; format: functional, cell-based
Mus musculus [11] = organism: Mus musculus; assay: Induction of adipocyte differentiation in mouse 3T3-F442A cells assessed as triglyceride accumulation at 1 uM on day 9 by oil red O staining relative to control; format: functional, cell-based
Method in brief: (§2)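 Drug was added to 3T3-F442A cells only after clonal expansion was complete. On day 9 cells were fixed in formalin and stained with 0.0021% Oil red O in 60% isopropanol. Dye was extracted with 100% isopropanol and fluorescence read at 495 nm. Data are from four independent experiments, ANOVA with Bonferroni versus control.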

Mus musculus [12] = organism: Mus musculus; assay: Antiproliferative activity against mouse 3T3-F442A cells assessed as [3H]thymidine incorporation at 0.1 uM; format: functional, cell-based
3T3-F442A (Mus musculus) [13] = assay: Induction of preadipocyte differentiation in mouse 3T3-F442A cells assessed as PPARgamma mRNA expression on day 4 by RT-PCR analysis
3T3-F442A [14] = assay: as above
Mus musculus [15] = organism: Mus musculus; assay: Induction of adipocyte differentiation in mouse 3T3-F442A cells assessed as PPARgamma mRNA expression on day 6 by RT-PCR analysis; format: functional, cell-based
3T3-F442A (Mus musculus) [16] = assay: Induction of preadipocyte differentiation in mouse 3T3-F442A cells assessed as C/EBPalpha mRNA expression on day 6 by RT-PCR analysis
3T3-F442A [17] = assay: as above
Mus musculus [18] = organism: Mus musculus; assay: Induction of preadipocyte differentiation in mouse 3T3-F442A cells assessed as adiponectin mRNA expression on day 9 by RT-PCR analysis; format: functional, cell-based
Method in brief: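 3T3-F442A preadipocytes were exposed to drug or vehicle from day −7, induced on day 0 and differentiated to day +9, when RNA was taken. Adiponectin mRNA was measured by real-time RT-PCR (42 cycles, 94/55/72°C) against transferrin receptor as calibrator. RNA and cDNA were pooled; there were three independent experiments with triplicate PCR each.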

Mus musculus [19] = organism: Mus musculus; assay: Induction of adipocyte differentiation in mouse 3T3-F442A cells assessed as triglyceride accumulation at 6 uM on day 9 by oil red O staining relative to control; format: functional, cell-based; method in brief: as §2
[20] = Antiproliferative activity against mouse 3T3-F442A cells assessed as [3H]thymidine incorporation at 1 uM; format: functional
Homo sapiens = assay: Antiproliferative activity against human subcutaneous preadipocyte assessed as [3H]thymidine incorporation at 6 uM; format: functional
Method in brief: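 Primary human subcutaneous preadipocytes (collagenase-digested abdominal fat, kept in DMEM-Ham's F-12 1:1 with 10% FBS and 172 µM ascorbate 2-phosphate) were given drug or vehicle for 24 h. [3H]thymidine was then added for a further 24 h, and cells were filter-harvested and counted by beta counter (cpm). There were 4 to 16 replicates per experiment, in at least 3 independent experiments.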

[21] = Cytotoxicity against mouse 3T3-F442A cells at 1 uM after 8 days by trypan blue staining

Cc1cn([C@H]2C[C@H](N=[N+]=[N-])[C@@H](CO)O2)c(=O)[nH]c1=O [ZIDOVUDINE]
Activity [1]: 30%
Activity (Mus musculus [2]): Active
Activity (Mus musculus [3]): inactive
Activity [4]: 30%
Activity [5]: 30%
Activity [6]: Non-toxic
Activity (Mus musculus [7]): inactive
Activity (Mus musculus [8]): inactive
Activity (Mus musculus [9]): inactive
Activity (Mus musculus [10]): Active
Activity (Mus musculus [11]): inactive
Activity (Mus musculus [12]): inactive
Activity (3T3-F442A (Mus musculus) [13]): Active
Activity (3T3-F442A [14]): Active
Activity (Mus musculus [15]): inactive
Activity (3T3-F442A (Mus musculus) [16]): Active
Activity (3T3-F442A [17]): Active
Activity (Mus musculus [18]): Active
Activity (Mus musculus [19]): inactive
Activity [20]: 30%
Activity (Homo sapiens): Active
Activity [21]: Non-toxic
